Paper PMC6044853 (ACS Omega, 2017)
Converted amounts (≈) assume the structure as drawn.

How the values were obtained:
S. aureus ATCC 43300 = experiment: MIC, clinical isolate strain 5; type: cell-based; conditions: Staphylococcus aureus, ATCC43300, read-out: MIC strain 5
Outline: (§1)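 Broth microdilution per CLSI guidelines. MIC is the lowest concentration preventing visible bacterial growth. MIC is reported in μg/mL, with S. aureus values also converted to μM.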

USA300 #417 = experiment: MIC, clinical isolate strain 6; type: cell-based; conditions: Staphylococcus aureus, USA300, read-out: MIC strain 6
Outline: as §1

USA300 #757 = experiment: MIC, clinical isolate strain 7; type: cell-based; conditions: Staphylococcus aureus, USA300, read-out: MIC strain 7
Outline: as §1

USA300 #1799 = experiment: MIC, clinical isolate strain 8; type: cell-based; conditions: Staphylococcus aureus, USA300, read-out: MIC strain 8
Outline: as §1

[1] = test system: S. aureus strain ATCC 29213; experiment: MIC, broth microdilution; type: cell-based, Staphylococcus aureus; conditions: S. aureus 29213; Table 1
Outline: as §1

[2] = test system: E. coli strain ATCC 25922; experiment: MIC, broth microdilution; type: cell-based; conditions: Escherichia coli, ATCC25922, read-out: MIC E. coli
Outline: as §1

S. aureus ATCC 29247 = experiment: MIC, clinical isolate strain 1; type: cell-based; conditions: Staphylococcus aureus, ATCC29247, read-out: MIC strain 1
Outline: as §1

USA300 #2690 = experiment: MIC, clinical isolate strain 9; type: cell-based; conditions: Staphylococcus aureus, USA300, read-out: MIC strain 9
Outline: as §1

G. mellonella larvae = experiment: Toxicity in G. mellonella larvae; type: in vivo, Galleria mellonella; conditions: 50 and 100 mg/kg in 50% PEG in saline, injected, 48 h
Outline: (§2)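 G. mellonella model: groups of 10 last-instar larvae weighing 200–300 mg, held at 37 °C. Test compound is dissolved in 50% PEG in saline (0 [vehicle], 50, 100 mg/kg) and injected into the last left proleg with a Hamilton syringe. Mortality is scored every 12 h for 48 h. Survival is analysed by log rank and χ² test (1 degree of freedom), with three independent experiments.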

[3] = test system: G. mellonella larvae infected with MRSA ATCC 43300; experiment: Antimicrobial efficacy in G. mellonella model of infection; type: in vivo, Galleria mellonella; conditions: 2.5 × 10^6 CFU/larva MRSA ATCC 43300
Outline: as §2

S. aureus FtsZ [4] = biological target: T1, S. aureus FtsZ (Staphylococcus aureus, UniProt P0A031); experiment: STD NMR study; type: binding
T1 sequence (P0A031 1-390): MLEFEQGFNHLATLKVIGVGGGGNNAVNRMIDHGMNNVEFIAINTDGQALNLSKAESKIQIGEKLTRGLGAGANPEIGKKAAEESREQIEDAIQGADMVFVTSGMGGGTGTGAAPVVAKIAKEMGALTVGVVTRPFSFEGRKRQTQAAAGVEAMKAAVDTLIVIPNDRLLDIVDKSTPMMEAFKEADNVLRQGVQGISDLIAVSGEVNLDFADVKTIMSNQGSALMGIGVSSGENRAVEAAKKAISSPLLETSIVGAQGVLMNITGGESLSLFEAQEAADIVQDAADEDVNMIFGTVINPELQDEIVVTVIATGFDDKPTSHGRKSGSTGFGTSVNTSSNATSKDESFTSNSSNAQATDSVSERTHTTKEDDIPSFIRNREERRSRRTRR
Outline: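 Saturation transfer difference NMR with purified S. aureus FtsZ at 600 MHz and 298 K. For group epitope mapping, each proton's STD signal is integrated relative to the strongest STD signal, set to 100%.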

S. aureus FtsZ [5] = biological target: T1, S. aureus FtsZ; experiment: Light scattering assay of FtsZ polymerization; type: biochemical; conditions: 30 μM compound, vs 1% DMSO vehicle
S. aureus FtsZ [6] = biological target: T1, S. aureus FtsZ; experiment: GTPase hydrolysis activity assay; type: biochemical; conditions: read-out: inhibition of GTPase hydrolysis activity
B. subtilis 168 [7] = experiment: MIC, B. subtilis 168; type: cell-based; conditions: Bacillus subtilis, 168, read-out: MIC B. subtilis 168
B. subtilis 168 [8] = experiment: Bacterial morphology of B. subtilis 168; type: cell-based, Bacillus subtilis; conditions: sublethal concentration; DMSO-treated cells < 5 μm
[9] = test system: green fluorescent protein-tagged FtsZ in B. subtilis 168; experiment: Z-ring visualization of B. subtilis 168; type: cell-based, Bacillus subtilis
Outline: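 B. subtilis 168 expressing functional GFP-tagged FtsZ is treated with compound or DMSO. Z-ring formation is imaged by fluorescence microscopy alongside matching phase-contrast images.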

[10] = Solubility in aqueous medium; type: physicochemical; conditions: precipitation in aqueous medium at >80 μM

Structure (SMILES) | MIC (S. aureus ATCC 43300) [µg/mL] | MIC (USA300 #417) [µg/mL] | MIC (USA300 #757) [µg/mL] | MIC (USA300 #1799) [µg/mL] | MIC S. aureus [1] [µg/mL] | MIC S. aureus, number in parentheses calculated in μM [1] [µM] | MIC [2] [µg/mL] | MIC (S. aureus ATCC 29247) [µg/mL] | MIC (USA300 #2690) [µg/mL] | toxicity to G. mellonella larvae (survival) (G. mellonella larvae) | survival time of infected larvae ([3]; 50 mg/kg) [h] | survival rate of infected larvae ([3]; 100 mg/kg, 48 h) [%] | binding to FtsZ protein by STD NMR (S. aureus FtsZ [4]) | inhibition of FtsZ polymerization (S. aureus FtsZ [5]) | inhibition at 50 µM (S. aureus FtsZ [6]) [%] | inhibition at 75 µM (S. aureus FtsZ [6]) [%] | MIC (B. subtilis 168 [7]) [µM] | average cell length (B. subtilis 168 [8]) [μm] | Z-ring localization [9] | compound solubility [10]
COc1cccc(OC)c1C(=O)N[C@@H]1C(=O)N2[C@@H]1SC(C)(C)[C@@H]2C(=O)O [methicillin, reference compound] | > 64 | > 64 | 64 (≈ 168 µM) | 64 (≈ 168 µM) |  |  |  |  |  |  |  |  |  |  |  |  |  |  |  | 
CCC(CC)c1cc(CCN2CCCN(Cc3ccc(C(F)(F)F)cc3)CC2)nc(-c2ccncc2)n1 [14av_amine16, 1-(2-(6-(Pentan-3-yl)-2-(pyridin-4-yl)pyrimidin-4-yl)ethyl)-4-(4-(trifluoromethyl)benzyl)-1,4-diazepane] | 6 (≈ 11.7 µM) | 6 (≈ 11.7 µM) | 6 (≈ 11.7 µM) | 6 (≈ 11.7 µM) | 4 (≈ 7.82 µM) | 8 (≈ 4.09 µg/mL) | > 64 | 4 (≈ 7.82 µM) | 6 (≈ 11.7 µM) | did not kill the G. mellonella larvae | 36 | 20 | binds to FtsZ protein | complete inhibition | ~20 | ~25 | 12 (≈ 6.14 µg/mL) | > 20 | obvious mislocalization of the Z-ring | poor compound solubility
